Key:
[1] = molecular target: T1, Growth hormone secretagogue receptor type 1 (Homo sapiens, UniProt Q92847); assay: Inverse agonist at recombinant human GHSR1a expressed in HEK293 cells assessed as decrease in IP1 accumulation after 1 hr by IP1-d2-based HTRF assay; assay type: functional, cell-based
Method in brief: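 HEK293 cells stably expressing human GHSR1a were seeded on Matrigel in complete DMEM for 18–22 h at 37 °C, 5% CO2. Compound in stimulation buffer was applied for 1 h at 37 °C. IP1-d2 and Tb-cryptate were then added for 1 h at room temperature, with HTRF read at 620/665 nm. Mean of at least two independent runs in triplicate.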

[2] = molecular target: T1, Growth hormone secretagogue receptor type 1; assay: Antagonist activity at recombinant human GHSR1a expressed in HEK293 cells assessed as inhibition of ghrelin-induced intracellular calcium release incubated for 20 secs and measured after 2 mins by FLIPR assay; assay type: functional, cell-based
Method in brief: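 HEK293/GHSR1a cells were dye-loaded for 30-60 min. Compounds and 10 nM ghrelin were added at t = 20 s, with a 15 min compound preincubation described. Calcium response was read for 2 min. IC50 was taken from dose-response fits of the reduction in ghrelin response; mean of at least two independent runs done in triplicate.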

[3] = Clearance in human liver microsomes at 0.625 uM preincubated for 5 mins followed by NADPH addition and measured after 60 mins by LC-MS/MS analysis; assay type: ADME, microsome; details: read-out: CLH
Method in brief: (§1)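 Liver microsomes (0.625 mg/mL protein) in 50 mM potassium phosphate pH 7.4 with 0.625 µM test item, prewarmed 5 min at 37 °C. Reaction started with NADPH (5 mM solution). Samples taken at 0, 5, 15, 30 and 60 min into cold MeCN with internal standard, analysed by LC-MS/MS. Intrinsic clearance derived by the half-life approach.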

[4] = Clearance in dog liver microsomes at 0.625 uM preincubated for 5 mins followed by NADPH addition and measured after 60 mins by LC-MS/MS analysis; assay type: ADME, Canis lupus familiaris, microsome; details: read-out: CLH; method in brief: as §1
[5] = Clearance in rat liver microsomes at 0.625 uM preincubated for 5 mins followed by NADPH addition and measured after 60 mins by LC-MS/MS analysis; assay type: ADME, microsome; details: read-out: CLH; method in brief: as §1
[6] = Clearance in mouse liver microsomes at 0.625 uM preincubated for 5 mins followed by NADPH addition and measured after 60 mins by LC-MS/MS analysis; assay type: ADME, microsome; details: read-out: CLH; method in brief: as §1
[7] = molecular target: T1, Growth hormone secretagogue receptor type 1; assay: Agonist activity at recombinant human GHSR1a expressed in HEK293 cells assessed as induction of intracellular calcium release after 15 mins by FLIPR assay; assay type: functional, cell-based; details: read-out: EC50
Method in brief: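 HEK293 cells stably expressing human GHSR1a, seeded 24 h before the run, then loaded with calcium dye for 30-60 min at room temperature or 37 °C. DMSO-dissolved compounds were added and intracellular calcium release was monitored by FLIPR fluorescence.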

T1 sequence (Q92847 whole entry): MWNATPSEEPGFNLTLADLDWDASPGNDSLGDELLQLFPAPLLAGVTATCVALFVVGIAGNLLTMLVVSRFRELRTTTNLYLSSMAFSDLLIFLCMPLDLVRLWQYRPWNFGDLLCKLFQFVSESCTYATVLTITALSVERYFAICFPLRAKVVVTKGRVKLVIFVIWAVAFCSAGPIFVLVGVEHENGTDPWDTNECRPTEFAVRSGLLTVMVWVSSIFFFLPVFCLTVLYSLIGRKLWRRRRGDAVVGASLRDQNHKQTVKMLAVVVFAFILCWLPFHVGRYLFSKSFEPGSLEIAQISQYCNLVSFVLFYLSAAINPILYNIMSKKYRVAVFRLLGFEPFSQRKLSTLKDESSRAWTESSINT

| EC50 ([1]; read-out: EC50) | IC50 [2] | microsomal CLint at 0.625 µM [3] | microsomal CLint at 0.625 µM [4] | microsomal CLint at 0.625 µM [5] | microsomal CLint at 0.625 µM [6] | EC50 ([1]; hek293) | EC50 [7] | Structure (SMILES) |
| --- | --- | --- | --- | --- | --- | --- | --- | --- |
| 0.0857 µM | 0.12 µM | – | – | – | – | – | – | COc1ccc2c(c1)CCC2N1CCC(N(C)C(=O)N[C@@H](C)c2ccc(OC)c(Cl)c2Cl)CC1 (some centres not stated) |
| 0.051 µM | 0.08 µM | 53.9 µL/min/mg | 62.3 µL/min/mg | 19.2 µL/min/mg | 42.6 µL/min/mg | – | – | Cc1cc(-c2ccc3c(c2)CCC3N2CCC(N(C)C(=O)N[C@@H](C)c3ccc(C#CC4CC4)c(Cl)c3Cl)CC2)ncn1 (some centres not stated) |
| 0.634 µM | 0.798 µM | – | – | – | – | – | – | C[C@H](NC(=O)N(C)C1CCN(C2CCc3cc(-c4ncccn4)ccc32)CC1)c1ccc(C#CC2CC2)c(Cl)c1Cl (some centres not stated) |
| 0.97 µM | 5.4 µM | – | – | – | – | – | – | Cc1cc(-c2ccc3c(c2)CCC3N2CCC(N(C)C(=O)N[C@@H](CC3CC3)c3cccc(Cl)c3Cl)CC2)ncn1 (some centres not stated) |
| 0.189 µM | 1.17 µM | – | – | – | – | – | – | Cc1ccc2c(c1)CCC2N1CCC(N(C)C(=O)N[C@@H](C)c2ccc(O)c(Cl)c2Cl)CC1 (some centres not stated) |
| – | 1.3 µM | 87.1 µL/min/mg | – | – | 117 µL/min/mg | Not Active | – | COc1ccc([C@H](C)NC(=O)N(C)C2CCN(C3CCc4cc(O)ccc43)CC2)c(Cl)c1Cl (some centres not stated) |
| 0.07 µM | 0.24 µM | 79.8 µL/min/mg | – | – | 244 µL/min/mg | – | – | COc1ccc([C@H](C)NC(=O)N(C)C2CCN(C3CCc4cc(-n5nccn5)ccc43)CC2)c(Cl)c1Cl (some centres not stated) |
| – | > 30 µM | – | – | – | – | Not Active | > 30 µM | Cc1cn2cc(CNC(=O)N(C)C3CCN(C)CC3)nc2s1 |
| 1.28 µM | 1.28 µM | – | – | – | – | – | – | Cc1cc(-c2ccc3c(c2)CC[C@@H]3N2CCC(N(C)C(=O)N[C@@H](C)c3ccc(C#CC4CC4)c(Cl)c3Cl)CC2)ncn1 |
| 0.073 µM | 0.329 µM | 80.3 µL/min/mg | 168 µL/min/mg | 143 µL/min/mg | 217 µL/min/mg | – | – | COc1ccc([C@H](C)NC(=O)N(C)C2CCN(C3CCc4cc(C)ccc43)CC2)c(Cl)c1Cl (some centres not stated) |
| – | > 30 µM | – | – | – | – | Not Active | – | Cc1cc(-c2ccc3c(c2)CCC3N2CCC(N(C)C(=O)N[C@@H](C)c3ccc(C(=O)O)c(Cl)c3Cl)CC2)ncn1 (some centres not stated) |
| 0.439 µM | 1.8 µM | – | – | – | – | – | – | COc1ccc([C@H](CC2CC2)NC(=O)N(C)C2CCN(C3CCc4cc(-c5cc(C)ncn5)ccc43)CC2)c(Cl)c1Cl (some centres not stated) |
| 0.0106 µM | 0.156 µM | 165 µL/min/mg | 137 µL/min/mg | 65.6 µL/min/mg | 157 µL/min/mg | – | – | C#Cc1ccc([C@H](C)NC(=O)N(C)C2CCN(C3CCc4cc(-c5cc(C)ncn5)ccc43)CC2)c(Cl)c1Cl (some centres not stated) |
| – | > 30 µM | – | – | – | – | Not Active | > 30 µM | Cc1cn2cc(C(C)NC(=O)N(C)C3CCN(C)CC3)nc2s1 (configuration not stated) |
| 0.0848 µM | 0.0859 µM | – | – | – | – | – | – | C[C@H](NC(=O)N(C)C1CCN(C2CCc3cc(-c4cncnc4)ccc32)CC1)c1ccc(C#CC2CC2)c(Cl)c1Cl (some centres not stated) |
| – | 0.919 µM | – | – | – | – | Not Active | – | C[C@H](NC(=O)N(C)C1CCN(C2CCc3ccccc32)CC1)c1ccc(C#CC2CC2)c(Cl)c1Cl (some centres not stated) |
| 0.937 µM | 2.92 µM | – | – | – | – | – | – | CCN(C(=O)N[C@@H](C)c1ccc(C#CC2CC2)c(Cl)c1Cl)C1CCN(C2CCc3cc(-c4cc(C)ncn4)ccc32)CC1 (some centres not stated) |
| 0.484 µM | 4.54 µM | – | – | – | – | – | – | Cc1cc(-c2ccc3c(c2)CCC3N2CCC(N(C)C(=O)N[C@@H](CC3CC3)c3ccc(-c4cnccn4)c(Cl)c3Cl)CC2)ncn1 (some centres not stated) |
| 0.363 µM | 0.53 µM | – | – | – | – | – | – | Cc1cc(-c2ccc3c(c2)CCC3N2CCC(N(C)C(=O)N[C@@H](C)c3ccc(C#CC4CC4)c(Cl)c3Cl)C(C)(C)C2)ncn1 (some centres not stated) |

| EC50 ([1]; read-out: EC50) | IC50 [2] | microsomal CLint at 0.625 µM [3] | microsomal CLint at 0.625 µM [4] | microsomal CLint at 0.625 µM [5] | microsomal CLint at 0.625 µM [6] | EC50 ([1]; hek293) | EC50 [7] | Structure (SMILES) |
| --- | --- | --- | --- | --- | --- | --- | --- | --- |
| – | 0.148 µM | – | – | – | – | Not Active | – | Cc1cc(-c2ccc3c(c2)CCC3N2CCC(N(C)C(=O)N[C@@H](C)c3ccc(C#CC4CC4)c(Cl)c3Cl)C2)ncn1 (some centres not stated) |
| – | 2 µM | – | – | – | – | Not Active | – | Cc1ccc2c(c1)CCC2N1CCC(N(C)C(=O)N[C@@H](C)c2ccc(C#C[Si](C)(C)C)c(Cl)c2Cl)CC1 (some centres not stated) |
| 0.298 µM | 2.87 µM | – | – | – | – | – | – | Cc1cc(-c2ccc3c(c2)CCC3N2CCC(N(C)C(=O)N[C@@H](C)c3ccc(C4CC4)c(Cl)c3Cl)CC2)ncn1 (some centres not stated) |
| 0.096 µM | 0.303 µM | – | – | – | – | – | – | COC(=O)c1ccc([C@H](C)NC(=O)N(C)C2CCN(C3CCc4cc(-c5cc(C)ncn5)ccc43)CC2)c(Cl)c1Cl (some centres not stated) |
| – | 2.7 µM | – | – | – | – | Not Active | – | Cc1cc(-c2ccc3c(c2)CCC3N2CCC(N(C)C(=O)NCc3cccc(Cl)c3Cl)CC2)ncn1 (configuration not stated) |
| – | 1.13 µM | – | – | – | – | Not Active | – | Cc1cc(-c2ccc3c(c2)CCC3N2CCC(N(C)C(=O)NCc3ccc(C#CC4CC4)c(Cl)c3Cl)CC2)ncn1 (configuration not stated) |
| – | 1.51 µM | 47.1 µL/min/mg | – | – | 70.4 µL/min/mg | Not Active | – | COc1ccc([C@H](C)NC(=O)N(C)C2CCN(C3CCc4cc(N)ccc43)CC2)c(Cl)c1Cl (some centres not stated) |
| 0.0407 µM | 0.315 µM | 241 µL/min/mg | – | 271 µL/min/mg | 388 µL/min/mg | – | – | COc1ccc([C@H](C)NC(=O)N(C)C2CCN(C3CCc4cc(Cl)ccc43)CC2)c(Cl)c1Cl (some centres not stated) |
| 2.16 µM | 8.08 µM | – | – | – | – | – | – | Cc1cc(-c2ccc3c(c2)CCC3N2CCC(N(C)C(=O)N[C@H](c3ccc(-c4cnccn4)c(Cl)c3Cl)C(F)(F)F)CC2)ncn1 (some centres not stated) |
| 0.117 µM | 0.282 µM | – | – | – | – | – | – | Cc1ccc2c(c1)CCC2N1CCC(N(C)C(=O)N[C@@H](C)c2ccc(C#CC3CC3)c(Cl)c2Cl)CC1 (some centres not stated) |
| 0.306 µM | 0.192 µM | – | – | – | – | – | – | CC[C@H](NC(=O)N(C)C1CCN(C2CCc3cc(-c4cc(C)ncn4)ccc32)CC1)c1ccc(C#CC2CC2)c(Cl)c1Cl (some centres not stated) |
| – | 0.106 µM | – | – | – | – | Not Active | – | C#Cc1ccc([C@H](C)NC(=O)N(C)C2CCN(C3CCc4cc(C)ccc43)CC2)c(Cl)c1Cl (some centres not stated) |
| 0.067 µM | 0.171 µM | 94.2 µL/min/mg | 241 µL/min/mg | 69.5 µL/min/mg | 122 µL/min/mg | – | – | COc1ccc([C@H](C)NC(=O)N(C)C2CCN(C3CCc4cc(-c5cc(C)ncn5)ccc43)CC2)c(Cl)c1Cl (some centres not stated) |
| – | 2.33 µM | – | – | – | – | Not Active | > 30 µM | Cc1cc(-c2ccc3c(c2)CCC3N2CCC(N(C)C(=O)NC(C)c3cccc(Cl)c3Cl)CC2)ncn1 (configuration not stated) |
| 0.121 µM | 0.571 µM | – | – | – | – | – | – | Cc1cc(-c2ccc3c(c2)CCC3N2CCC(N(C)C(=O)N[C@@H](C)c3ccc(N)c(Cl)c3Cl)CC2)ncn1 (some centres not stated) |
| 0.194 µM | 0.369 µM | – | – | – | – | – | > 30 µM | Cc1cc(-c2ccc3c(c2)CCC3N2CCC(N(C)C(=O)N[C@@H](C)c3ccc(-c4cnccn4)c(Cl)c3Cl)CC2)ncn1 (some centres not stated) |
| – | 4.01 µM | – | – | – | – | Not Active | > 30 µM | Cc1cc(-c2ccc3c(c2)CC[C@H]3N2CC3(CCN(C(=O)N[C@@H](C)c4cccc(Cl)c4Cl)CC3)C2)ncn1 |
| – | 2.37 µM | – | – | – | – | Not Active | – | Cc1ccc2c(c1)CCC2N1CCC(N(C)C(=O)N[C@@H](C)c2ccc(C3CC3)c(Cl)c2Cl)CC1 (some centres not stated) |
| 0.483 µM | 1.21 µM | – | – | – | – | – | > 30 µM | Cc1cc(-c2ccc3c(c2)CC[C@H]3N2CC3(CCN(C(=O)N[C@@H](C)c4ccc(-c5cnccn5)c(Cl)c4Cl)CC3)C2)ncn1 |
